According to ChEMBL document CHEMBL1140168, “Phthalides from Pittosporum illicioides var. illicioides with inhibitory activity on superoxide generation and elastase release by neutrophils” (J Nat Prod, 2008):

Columns and labels:
[1] = Antiinflammatory activity in human neutrophils assessed as inhibition of fMLP/Cytochalasin B-induced elastase release; assay type: functional, cell-based; settings: Neutrophil
Summary of the method: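 Elastase release (azurophilic degranulation) was measured in donor neutrophils (6 × 10^5/mL) with MeO-Suc-Ala-Ala-Pro-Val-p-nitroanilide substrate at 100 µM. Cells were equilibrated 2 min at 37 °C, then pretreated with compound for 5 min. Stimulation was with fMLP 100 nM plus cytochalasin B 0.5 µg/mL, and A405 was monitored continuously. IC50 came from concentration-dependent inhibition.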

[2] = Antiinflammatory activity in human neutrophils assessed as inhibition of fMLP/cytochalasin B-induced superoxide radical anion generation; assay type: functional, cell-based; settings: Neutrophil
Summary of the method: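 Neutrophils from healthy adult donors were isolated by dextran sedimentation, Ficoll Hypaque centrifugation and hypotonic RBC lysis, then kept in Ca2+-free HBSS pH 7.4 at 4 °C. Cells with 0.5 mg/mL ferricytochrome c and 1 mM Ca2+ were equilibrated 2 min at 37 °C and given compound for 5 min. CB 1 µg/mL was added 3 min before 100 nM fMLP (10 min). SOD-inhibitable A550 was read continuously.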

SMILES	IC50 [1]	IC50 [2]
O=S(=O)(F)Cc1ccccc1 [PHENYLMETHYLSULFONYLFLUORIDE]	202 µM	–
C/C=C1\OC(=O)c2c1ccc(OC)c2OC	33.9 µM	> 50 µM
c1ccc2c(c1)[I+]c1ccccc1-2 [DIPHENYLENEIODONIUM]	–	1.7 µM
CC[C@H]1OC(=O)c2c1ccc(OC)c2O	> 50 µM	21.2 µM
CC[C@@H]1OC(=O)c2c1ccc(OC)c2O	> 50 µM	29.8 µM
COc1cc2ccc(=O)oc2c(OC)c1OC [FRAXIDIN METHYL ETHER]	> 50 µM	48.6 µM

Further lines, results first:

IC50 [1]	IC50 [2]	SMILES
38.6 µM	45.3 µM	C/C=C1\OC(=O)c2c1ccc(OC)c2O
> 50 µM	13.7 µM	CC[C@@H]1OC(=O)c2c1cc(OC)c(OC)c2O
> 50 µM	17.6 µM	CC[C@@H]1OC(=O)c2c1cc(OC)c(OC)c2OC
> 50 µM	41.4 µM	COc1cc2ccc(=O)oc2cc1OC [SCOPARONE]
> 50 µM	40.2 µM	COc1cc([C@@H]2OC[C@@H]3[C@H]2CO[C@H]3c2cc(OC)c(O)c(OC)c2)cc(OC)c1O
